From ChEMBL document CHEMBL3580569, “N-Substituted Quinolinonyl Diketo Acid Derivatives as HIV Integrase Strand Transfer Inhibitors and Their Activity against RNase H Function of Reverse Transcriptase” (J Med Chem, 2015)
pEC50, pIC50: −log10 of the molar value. One block for each compound: values may come before it.

Assays:
[1] = biological target: T1, Human immunodeficiency virus type 1 integrase (Human immunodeficiency virus 1, UniProt Q7ZJM1)
[2] = test system: HeLa; assay: Cytotoxicity against human HeLa-CD4-LTR-beta-gal cells after 24 hrs by ATPlite reagent based luminescence analysis; type: cell-based
[3] = test system: Human immunodeficiency virus 1; assay: Antiviral activity against HIV-1 3B infected in human HeLa-CD4-LTR-beta-gal cells assessed as inhibition of viral replication by SpectraMax GEMINI-XS plate reader analysis; type: functional, organism-based; settings: Human immunodeficiency virus 1, 3B
In short: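 HeLa-CD4-LTR-β-gal cells kept in DMEM, 10% serum, 0.5 mg/mL G418; seeded 10000 cells/well the day before. Drug 3-fold serially diluted over six points on cells (top 50 μM), then fresh medium or concentrated HIV-1(IIIB) supernatant added.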

[4] = biological target: Human immunodeficiency virus type 1 reverse transcriptase (Human immunodeficiency virus 1) (UniProt Q72547); assay: Inhibition of RNase H function of HIV1 reverse transcriptase using DNA/RNA hybrid as substrate at 10 uM by fluorescence spectrometer analysis
In short: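 RNase H activity of HIV-1 RT was measured with an RNA/DNA hybrid substrate at 250 nM final, with 150–800 ng RT, in 50 mM Tris-HCl pH 8.0, 60 mM KCl, 10 mM MgCl2 and 1% DMSO, against DMSO-only wells. Fluorescence (ex 485/em 520 nm) was read each minute over 10 min at 37 °C. Percent inhibition at 10 μM = 100(v0−vi)/v0 from initial rates, run in triplicate.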

[5] = biological target: T1, Human immunodeficiency virus type 1 integrase; remark: listed apart in the source
[6] = biological target: Human immunodeficiency virus type 1 reverse transcriptase (Human immunodeficiency virus 1, UniProt Q72547); assay: Inhibition of RNase H function of HIV1 reverse transcriptase using DNA/RNA hybrid as substrate by fluorescence spectrometer analysis
[7] = Selectivity index, ratio of CC50 for human HeLa-CD4-LTR-beta-gal cells to EC50 for HIV-1 3B infected in human HeLa-CD4-LTR-beta-gal cells; type: toxicity; settings: read-out: Ratio CC50/EC50

T1 sequence (Q7ZJM1 whole entry): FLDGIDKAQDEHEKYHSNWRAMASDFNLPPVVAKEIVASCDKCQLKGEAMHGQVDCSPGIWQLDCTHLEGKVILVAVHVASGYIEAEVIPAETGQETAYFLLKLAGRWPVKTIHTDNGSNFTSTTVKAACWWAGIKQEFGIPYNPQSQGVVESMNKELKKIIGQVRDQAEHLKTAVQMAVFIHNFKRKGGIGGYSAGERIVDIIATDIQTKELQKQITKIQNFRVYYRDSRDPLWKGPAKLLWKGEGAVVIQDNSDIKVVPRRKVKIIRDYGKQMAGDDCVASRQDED

SMILES: O=C(O)/C(O)=C/C(=O)c1cn(Cc2ccccc2)c2ccccc2c1=O
pIC50 [1]: 5.40
CC50 [2]: > 50 µM
pEC50 [3]: 4.81
inhibition [4]: 9.6%
pIC50 [5]: 7.47

SMILES: O=C(O)/C(O)=C/C(=O)c1cn(Cc2ccccc2F)c2c(Cl)cccc2c1=O
pIC50 [1]: 4.69
pEC50 [3]: < 4.30
inhibition [4]: 45%
pIC50 [6]: < 4.30
pIC50 [5]: 6.89

SMILES: O=C(O)/C(O)=C/C(=O)c1cn(Cc2ccc3ccccc3n2)c2ccccc2c1=O
pIC50 [1]: 4.15
pEC50 [3]: < 4.30
inhibition [4]: 16.4%
pIC50 [5]: 6.40

SMILES: O=C(O)/C(O)=C/C(=O)c1cn(Cc2ccc(O)cc2)c2ccccc2c1=O
pIC50 [1]: < 4.43
pEC50 [3]: < 4.30
pIC50 [6]: 5.02
pIC50 [5]: 6.35

SMILES: CCOC(=O)/C(O)=C/C(=O)c1cn(Cc2ccc(Cl)cc2Cl)c2ccccc2c1=O
pEC50 [3]: < 4.30
inhibition [4]: 51%
pIC50 [6]: < 4.30
pIC50 [5]: < 3.95

SMILES: O=C(O)/C(O)=C/C(=O)c1cn(CCCCc2ccccc2)c2ccccc2c1=O
pIC50 [1]: < 3.48
pEC50 [3]: < 4.30
inhibition [4]: 33%
pIC50 [5]: > 6.35

SMILES: CCOC(=O)/C(O)=C/C(=O)c1cn(CCCCc2ccccc2)c2ccccc2c1=O
pIC50 [1]: < 3.48
pEC50 [3]: < 4.30
inhibition [4]: 19.4%
pIC50 [5]: 3.92

SMILES: O=C(O)/C(O)=C/C(=O)c1cn(Cc2ccc([N+](=O)[O-])cc2)c2ccccc2c1=O
pIC50 [1]: 4.57
pEC50 [3]: < 4.30
pIC50 [6]: 4.33
pIC50 [5]: 6.19

SMILES: O=C(O)/C(O)=C/C(=O)c1cn(Cc2cccc(F)c2)c2ccccc2c1=O
pIC50 [1]: 5.34
selectivity ratio [7]: > 1.8
CC50 [2]: > 50 µM
pEC50 [3]: 4.55
inhibition [4]: 2.4%
pIC50 [5]: 7.82

SMILES: CCOC(=O)/C(O)=C/C(=O)c1cn(Cc2ccc3ccccc3c2)c2ccccc2c1=O
pIC50 [1]: < 3.48
pEC50 [3]: < 4.30
inhibition [4]: 29.7%
pIC50 [5]: 4.49

SMILES: Cc1nnc(C(=O)NC(C)(C)c2nc(C(=O)NCc3ccc(F)cc3)c(O)c(=O)n2C)o1
CC50 [2]: > 50 µM

SMILES: O=C(O)/C(O)=C/C(=O)c1cn(Cc2cc(F)ccc2F)c2ccccc2c1=O
pEC50 [3]: < 4.30
inhibition [4]: 37%
pIC50 [6]: < 4.30
pIC50 [5]: 5.49

SMILES: Cc1cc(C)cc(Cn2cc(C(=O)/C=C(\O)C(=O)O)c(=O)c3ccccc32)c1
pEC50 [3]: < 4.30
pIC50 [6]: 4.42
pIC50 [5]: 7.30

SMILES: O=C(O)/C(O)=C/C(=O)c1cn(Cc2c(Cl)cccc2Cl)c2ccccc2c1=O
pEC50 [3]: < 4.30
inhibition [4]: 86.3%
pIC50 [6]: 5.00
pIC50 [5]: 6.57

SMILES: COc1cccc(Cn2cc(C(=O)/C=C(\O)C(=O)O)c(=O)c3ccccc32)c1 [RDS-2161]
pIC50 [1]: < 5.39
pEC50 [3]: < 4.30
inhibition [4]: 1.9%
pIC50 [5]: 6.85

SMILES: CCOC(=O)/C(O)=C/C(=O)c1cn(Cc2ccc(OC)cc2)c2ccccc2c1=O
pIC50 [1]: < 4.43
pEC50 [3]: < 4.30
inhibition [4]: 10%
pIC50 [5]: < 4.43

SMILES: O=C(O)/C(O)=C/C(=O)c1cn(Cc2ccc(F)c(Cl)c2)c2c(Cl)cccc2c1=O
pIC50 [1]: 5.01
pEC50 [3]: 4.30
inhibition [4]: 16%
pIC50 [5]: 7.02

SMILES: CCOC(=O)/C(O)=C/C(=O)c1cn(Cc2c(F)cccc2F)c2ccccc2c1=O
pIC50 [1]: < 4.91
selectivity ratio [7]: > 250
CC50 [2]: > 50 µM
pEC50 [3]: > 6.70
inhibition [4]: 4.1%
pIC50 [5]: 6.60

SMILES: CCOC(=O)/C(O)=C/C(=O)c1cn(Cc2ccccc2F)c2cc(Cl)ccc2c1=O
selectivity ratio [7]: > 4.5
CC50 [2]: > 50 µM
pEC50 [3]: 4.96
inhibition [4]: 2.8%

pIC50 [1]: < 4.30
SMILES: O=C(O)/C(O)=C/C(=O)c1cn(Cc2ccc(F)cc2)c2cc(Cl)c(Cl)cc2c1=O

SMILES: CCOC(=O)/C(O)=C/C(=O)c1cn(Cc2cc(F)cc(F)c2)c2ccccc2c1=O
selectivity ratio [7]: > 1.5
CC50 [2]: > 50 µM
pEC50 [3]: 4.49
inhibition [4]: 24%
pIC50 [5]: 4.96

SMILES: CCOC(=O)/C(O)=C/C(=O)c1cn(Cc2ccc(F)cc2F)c2ccccc2c1=O
selectivity ratio [7]: > 86.2
CC50 [2]: > 50 µM
pEC50 [3]: 6.24
inhibition [4]: 3%
pIC50 [5]: 5.66

SMILES: CCOC(=O)/C(O)=C/C(=O)c1cn(Cc2ccc([N+](=O)[O-])cc2)c2ccccc2c1=O
pIC50 [1]: < 4.43
pEC50 [3]: < 4.30
inhibition [4]: 31.9%
pIC50 [5]: < 4.43

SMILES: CCOC(=O)/C(O)=C/C(=O)c1cn(Cc2cccc(F)c2)c2ccccc2c1=O [RDS-1624]
pIC50 [1]: < 4.91
selectivity ratio [7]: > 29.4
CC50 [2]: > 50 µM
pEC50 [3]: 5.77
inhibition [4]: -9.4%
pIC50 [5]: 5.31

SMILES: O=C(O)/C(O)=C/C(=O)c1cn(Cc2ccncc2)c2ccccc2c1=O
pIC50 [1]: < 3.00
pEC50 [3]: < 4.30
inhibition [4]: -2.6%
pIC50 [5]: 4.80

SMILES: CCOC(=O)/C(O)=C/C(=O)c1cn(Cc2ccncc2)c2ccccc2c1=O
pIC50 [1]: < 3.48
pEC50 [3]: < 4.30
inhibition [4]: -5.6%
pIC50 [5]: 4.85

SMILES: CCOC(=O)/C(O)=C/C(=O)c1cn(Cc2ccc3ccccc3n2)c2ccccc2c1=O
pIC50 [1]: < 3.00
pEC50 [3]: < 4.30
inhibition [4]: 4.4%
pIC50 [5]: 5.46

SMILES: CCOC(=O)/C(O)=C/C(=O)c1cn(Cc2cccc(OC)c2)c2ccccc2c1=O
pIC50 [1]: < 3.48
selectivity ratio [7]: 5.2
CC50 [2]: 44 µM
pEC50 [3]: 5.07
inhibition [4]: 4.9%
pIC50 [5]: 4.80

SMILES: CCOC(=O)/C(O)=C/C(=O)c1cn(Cc2cccc(Cl)c2F)c2ccccc2c1=O
pIC50 [1]: 5.97
selectivity ratio [7]: > 5
CC50 [2]: > 50 µM
pEC50 [3]: 5.00
inhibition [4]: 21%
pIC50 [5]: 5.97

SMILES: CCOC(=O)/C(O)=C/C(=O)c1cn(Cc2ccc(Cl)cc2)c2ccccc2c1=O
pIC50 [1]: < 4.43
pEC50 [3]: < 4.30
inhibition [4]: 16.1%
pIC50 [5]: < 4.43

SMILES: O=C(O)/C(O)=C/C(=O)c1cn(Cc2cccc(Cl)c2F)c2ccccc2c1=O
pIC50 [1]: 5.76
selectivity ratio [7]: > 2.1
CC50 [2]: > 50 µM
pEC50 [3]: 4.63
inhibition [4]: 12%
pIC50 [5]: 7.74

SMILES: CCOC(=O)/C(O)=C/C(=O)c1cn(Cc2ccccc2F)c2ccccc2c1=O
pIC50 [1]: 3.90
selectivity ratio [7]: > 33.4
CC50 [2]: > 50 µM
pEC50 [3]: 5.82
inhibition [4]: 2.8%
pIC50 [5]: 6.55

pEC50 [3]: 7.85
SMILES: COc1cc2c(cc1Cc1cccc(Cl)c1F)c(=O)c(C(=O)O)cn2[C@H](CO)C(C)C
CC50 [2]: > 50 µM

SMILES: O=C(O)/C(O)=C/C(=O)c1cn(Cc2ccc(F)c(Cl)c2)c2ccccc2c1=O
pIC50 [1]: 4.68
pEC50 [3]: < 4.30
inhibition [4]: 25%
pIC50 [5]: 6.72

SMILES: CCOC(=O)/C(O)=C/C(=O)c1cn(Cc2ccccc2OC)c2ccccc2c1=O [20, RDS-2163]
pIC50 [1]: < 3.48
selectivity ratio [7]: > 19.2
CC50 [2]: > 50 µM
pEC50 [3]: 5.59
inhibition [4]: 11.4%
pIC50 [5]: 5.85

SMILES: CCOC(=O)/C(O)=C/C(=O)c1cn(Cc2cc(F)ccc2F)c2ccccc2c1=O
pEC50 [3]: < 4.30
inhibition [4]: 30%
pIC50 [5]: 5.43

SMILES: CCOC(=O)/C(O)=C/C(=O)c1cn(Cc2ccccc2)c2ccccc2c1=O
pIC50 [1]: < 3.00
selectivity ratio [7]: > 50
CC50 [2]: > 50 µM
pEC50 [3]: 6.00
inhibition [4]: -3.3%
pIC50 [5]: 6.15

SMILES: CCOC(=O)/C(O)=C/C(=O)c1cn(Cc2ccc(F)c(Cl)c2)c2ccccc2c1=O
pIC50 [1]: 3.58
selectivity ratio [7]: > 2.9
CC50 [2]: > 50 µM
pEC50 [3]: 4.76
inhibition [4]: 18%
pIC50 [5]: 5.51

SMILES: CCOC(=O)/C(O)=C/C(=O)c1cn(Cc2ccc(C)cc2C)c2ccccc2c1=O
pEC50 [3]: < 4.30
inhibition [4]: 33%
pIC50 [6]: < 4.30
pIC50 [5]: < 3.95

SMILES: O=C(O)/C(O)=C/C(=O)c1cn(Cc2ccc(Cl)cc2Cl)c2ccccc2c1=O
pEC50 [3]: < 4.30
pIC50 [6]: 4.35
pIC50 [5]: 5.64

SMILES: CCOC(=O)/C(O)=C/C(=O)c1cn(Cc2cc(C)cc(C)c2)c2ccccc2c1=O
pEC50 [3]: < 4.30
inhibition [4]: 21%
pIC50 [5]: 5.89

SMILES: CCOC(=O)/C(O)=C/C(=O)c1cn(Cc2ccc(F)c(F)c2)c2ccccc2c1=O
selectivity ratio [7]: > 5.1
CC50 [2]: > 50 µM
pEC50 [3]: 5.01
inhibition [4]: 24%
pIC50 [5]: 5.26

SMILES: O=C(O)/C(O)=C/C(=O)c1cn(Cc2cc(F)cc(F)c2)c2ccccc2c1=O
pEC50 [3]: < 4.30
inhibition [4]: 30%
pIC50 [6]: < 4.30
pIC50 [5]: 6.66

SMILES: Cc1ccc(Cn2cc(C(=O)/C=C(\O)C(=O)O)c(=O)c3ccccc32)c(C)c1
pEC50 [3]: < 4.30
pIC50 [6]: 4.71
pIC50 [5]: 5.15

SMILES: CCOC(=O)/C(O)=C/C(=O)c1cn(Cc2ccc(O)cc2)c2ccccc2c1=O
pIC50 [1]: < 3.48
selectivity ratio [7]: > 1.6
CC50 [2]: > 50 µM
pEC50 [3]: 4.51
inhibition [4]: 26%
pIC50 [5]: 5.85

SMILES: O=C(O)/C(O)=C/C(=O)c1cn(Cc2ccc3ccccc3c2)c2ccccc2c1=O
pIC50 [1]: 4.74
selectivity ratio [7]: > 10.4
CC50 [2]: > 50 µM
pEC50 [3]: 5.32
inhibition [4]: 40.7%
pIC50 [5]: > 6.35

SMILES: CCOC(=O)/C(O)=C/C(=O)c1cn(Cc2ccc(F)c(Cl)c2)c2c(Cl)cccc2c1=O
pIC50 [1]: < 3.48
pEC50 [3]: < 4.30
inhibition [4]: 24%
pIC50 [5]: 4.60
